We go through 13 molecules from PubChem BioAssay AID602407 (Southern Research Specialized Biocontainment Screening …, 2012).

What is called IC50 is the concentration at which inhibition is half-maximal.

Calls of active or inactive are those of the source.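 Rule for the calls: active = inhibition of 30% or more at any tested concentration; inactive = the rest.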

Sequence of Cytosol aminopeptidase (Homo sapiens) (P28838 whole entry, looked up): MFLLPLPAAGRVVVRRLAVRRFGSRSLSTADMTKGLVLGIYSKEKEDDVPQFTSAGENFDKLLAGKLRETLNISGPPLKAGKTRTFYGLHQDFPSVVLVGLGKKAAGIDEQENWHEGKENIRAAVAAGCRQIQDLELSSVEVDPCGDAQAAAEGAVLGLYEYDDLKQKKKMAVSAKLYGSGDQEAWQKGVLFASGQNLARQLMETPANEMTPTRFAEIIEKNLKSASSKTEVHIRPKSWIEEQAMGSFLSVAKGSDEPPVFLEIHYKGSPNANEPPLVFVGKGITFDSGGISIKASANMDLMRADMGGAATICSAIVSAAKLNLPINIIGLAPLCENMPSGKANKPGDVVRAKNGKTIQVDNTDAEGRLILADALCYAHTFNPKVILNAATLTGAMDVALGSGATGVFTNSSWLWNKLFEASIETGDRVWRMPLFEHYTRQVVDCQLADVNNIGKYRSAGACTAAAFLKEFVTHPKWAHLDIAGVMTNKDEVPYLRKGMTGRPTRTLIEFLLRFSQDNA

One assay deals with Cytosol aminopeptidase (Homo sapiens) (UniProt P28838). The assay can be described thus: human M17 leucine aminopeptidase inhibitors, dose response, counter-screen for PfM17LAP inhibitor project, biochemical, QFRET fluorogenic substrate (AID 602407). Particulars: recombinant human M17LAP, H-Leu-NHMec fluorogenic cleavage. Summed up:
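System: recombinant human M17LAP enzyme. Times: enzyme reaction with compounds, 90 min at room temperature. Detection: NHMec fluorescence, 370/460 nm. Benchmarks: full reaction and enzyme-free controls.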
Take `CCCCOc1ccc(C(C)C(=O)NO)cc1` (stereo not drawn): the concentration for half-maximal inhibition (IC50) is 530 nM.

Regarding `O=C(NO)c1ccc2ccccc2c1`, the IC50 was 8380 nM.

`CCCOc1ccc(CC(=O)NO)cc1`: the IC50 was 490 nM.

Take `CCC(C)Oc1ccc(CC(=O)NO)cc1` (stereo not drawn): the IC50 was 380 nM.

`CCCCOc1cccc(CC(=O)NO)c1`: the IC50 is 2770 nM.

The same assay, now with this note: recombinant human M17LAP, H-Leu-NHMec fluorogenic cleavage; at 100 µM (top of the series).
`CCCCOc1ccc(C(C)C(=O)OC)cc1` (stereo not drawn): the inhibition entry is “inactive”.

With `CCCOc1ccc(CC(=O)O)cc1`, the inhibition entry is “inactive”.

For the molecule `CN(C)CCOc1ccc(CC(=O)O)cc1`, the inhibition result is “inactive”.

In the case of `CCCCOc1ccc(C(C)(C)C(=O)NO)cc1`, the inhibition entry is “inactive”.

Take `CCCCOc1cccc(CC(=O)OC)c1`: the inhibition result is “inactive”.

As for `CCCCOc1ccc(CN(O)C(C)=O)cc1`, the inhibition result is “inactive”.

`CCCCOc1ccc(CN(O)C(=O)c2ccccc2)cc1`: the inhibition entry was “inactive”.

`CCCCOc1ccc(C(C)(C)C(=O)O)cc1`: the inhibition entry was “inactive”.
